Published values of several laboratories.
Target: Vascular endothelial growth factor receptor 2 (KDR, Homo sapiens, UniProt P35968)

CO[C@@H]1[C@H](N(C)C(=O)c2ccccc2)C[C@H]2O[C@]1(C)n1c3ccccc3c3c4c(c5c6ccccc6n2c5c31)C(=O)NC4
inhibition (enzyme activity; inhibitor; 1 µM): 67%

O=C(O)[C@H]1O[C@@H](Oc2cc(O)c3c(=O)cc(-c4ccc(O)c(O)c4)oc3c2)[C@H](O)[C@@H](O)[C@@H]1O
inhibition (enzyme activity; inhibitor; TR-FRET; 40 µM): 83.9%

CC#CC(=O)N1CCC[C@H]1c1nc(-c2ccc(C(=O)Nc3ccccn3)cc2)c2c(N)nccn12
inhibition (enzyme activity; inhibitor; 1 µM): 0%

COc1ccc2[nH]c3c4[nH]c5ccc(OC)cc5c4c4c(c3c2c1)C(=O)NC4=O
remaining binding (binding; competition with immobilised ligand; 1 µM): 59%

C[C@@H]1O[C@@H](O[C@H]2[C@H](Oc3cc(O)c4c(=O)cc(-c5ccc(O)cc5)oc4c3)O[C@H](CO)[C@@H](O)[C@@H]2O)[C@H](O)[C@H](O)[C@H]1O
inhibition (enzyme activity; inhibitor; TR-FRET; 40 µM): 8.3%

CCCCC(=O)Nc1ccc(-c2ccc3ncn(CCC)c(=O)c3c2)cn1
remaining binding (binding; competition with immobilised ligand; 0.5 µM): 95%

COc1ccc2oc(-c3ccc4nc(N)oc4c3)c/c(=N\c3ccccc3NC(=O)CCN)c2c1
remaining binding (binding; 1 µM): 103%

C#Cc1cnc(Nc2ccnc(CO)c2)nc1Nc1ccccc1S(C)(=O)=NC#N (stereo not shown)
remaining signal (cell-free assay; 1 µM): 41%

Cc1ccc(NC(=O)c2ccnc(C(F)(F)F)c2)cc1-c1cc(OCCO)nc(N2CCOCC2)c1
remaining binding (binding; competition with immobilised ligand; 1 µM): 85%

N#Cc1ccc(NC(=O)Nc2ccccc2)cc1
remaining binding (cell-free assay; competition with immobilised ligand; 25 µM): 96%
